Test results from ChEMBL document CHEMBL1151774, “Synthesis and biological evaluation of new N-linked 5-triazolylmethyl oxazolidinones” (Eur J Med Chem, 2008).
In brackets after ≈: the same amount, converted by molar mass.

Experiments:
Staphylococcus aureus [1] = assay: Antimicrobial activity against Staphylococcus aureus ATCC 29213 after 16 to 18 hrs by agar dilution method; type: functional
Staphylococcus aureus [2] = assay: Antimicrobial activity against methicillin-susceptible Staphylococcus aureus after 16 to 18 hrs by agar dilution method; type: functional
Staphylococcus aureus [3] = assay: Antimicrobial activity against methicillin-resistant Staphylococcus aureus after 16 to 18 hrs by agar dilution method; type: functional
Streptococcus pneumoniae = assay: Antimicrobial activity against sStreptococcus pneumoniae after 16 to 18 hrs by agar dilution method; type: functional
Enterococcus faecalis = assay: Antimicrobial activity against Enterococcus faecalis after 16 to 18 hrs by agar dilution method; type: functional
Staphylococcus aureus [4] = assay: Antimicrobial activity against methicillin-resistant Staphylococcus aureus 05-2 infected in po dosed KunMing SPF mouse; type: functional
In short: (§1)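 Mice given a lethal systemic infection by intraperitoneal injection of the MLD inoculum of MRSA 05-2. Compound dosed orally or by i.v. injection in 0.9% NaCl immediately and 4 h post-infection. ED50 (dose curing 50% of infected mice) calculated by the Bliss method on day 7 post-infection, with 95% confidence ranges.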

Staphylococcus aureus [5] = assay: Antimicrobial activity against methicillin-resistant Staphylococcus aureus 05-2 infected in iv dosed KunMing SPF mouse; type: functional; in short: as §1
[6] = Cmax in Sprague-Dawley rat at 10 mg/kg, po; type: ADME, organism-based; set-up: dose 10 mg/kg, route oral; conditions: in vivo
In short: (§2)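 Single dose given orally (10 or 50 mg/kg) or intravenously (10 mg/kg). Serial 300 µL blood samples were taken from the retrobulbar vein. Plasma was quantified by LC-MS. Parameters came from mean plasma concentration by non-compartmental analysis. F is absolute oral bioavailability, assuming linear pharmacokinetics.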

[7] = Cmax in Sprague-Dawley rat at 50 mg/kg, po; type: ADME, organism-based; set-up: dose 50 mg/kg, route oral; conditions: in vivo; in short: as §2
[8] = Tmax in Sprague-Dawley rat at 10 mg/kg, po; type: ADME, organism-based; set-up: dose 10 mg/kg, route oral; conditions: in vivo; in short: as §2
[9] = Tmax in Sprague-Dawley rat at 50 mg/kg, po; type: ADME, organism-based; set-up: dose 50 mg/kg, route oral; conditions: in vivo; in short: as §2
[10] = Elimination half life in Sprague-Dawley rat at 10 mg/kg, po; type: ADME, organism-based; set-up: dose 10 mg/kg, route oral; conditions: in vivo, read-out: beta t1/2 (converted); in short: as §2
[11] = Elimination half life in Sprague-Dawley rat at 50 mg/kg, po; type: ADME, organism-based; set-up: dose 50 mg/kg, route oral; conditions: in vivo, read-out: beta t1/2 (converted); in short: as §2
[12] = AUC (0 to infinity) in Sprague-Dawley rat at 10 mg/kg, po; type: ADME, organism-based, Plasma; set-up: time infinity, dose 10 mg/kg, route oral; conditions: Sprague-Dawley, plasma; in short: as §2
[13] = AUC (0 to infinity) in Sprague-Dawley rat at 50 mg/kg, po; type: ADME, organism-based, Plasma; set-up: time infinity, dose 50 mg/kg, route oral; conditions: Sprague-Dawley, plasma; in short: as §2
[14] = AUC (0 to infinity) in Sprague-Dawley rat at 10 mg/kg, iv; type: ADME, organism-based; set-up: time infinity, dose 10 mg/kg, route intravenous; conditions: plasma; in short: as §2
[15] = Clearance in Sprague-Dawley rat at 10 mg/kg, po; type: ADME, organism-based; set-up: dose 10 mg/kg, route oral; conditions: in vivo; in short: as §2
[16] = Clearance in Sprague-Dawley rat at 50 mg/kg, po; type: ADME, organism-based; set-up: dose 50 mg/kg, route oral; conditions: in vivo; in short: as §2
[17] = Clearance in Sprague-Dawley rat at 10 mg/kg, iv; type: ADME, organism-based; set-up: dose 10 mg/kg, route intravenous; conditions: in vivo; in short: as §2
[18] = Oral bioavailability in Sprague-Dawley rat at 10 mg/kg; type: ADME, organism-based; conditions: in vivo; in short: as §2
[19] = Elimination half life in Sprague-Dawley rat at 10 mg/kg, iv; type: ADME, organism-based; set-up: dose 10 mg/kg, route intravenous; conditions: in vivo, read-out: beta t1/2 (converted); in short: as §2
Staphylococcus aureus [20] = assay: Antimicrobial activity against methicillin-resistant Staphylococcus aureus 05-2 infected in sc dosed KunMing SPF mouse; type: functional

Compound `O=C1O[C@@H](Cn2ccnn2)CN1c1ccc(N2CCN(Cc3ccccc3[N+](=O)[O-])CC2)c(F)c1` has an MIC (Staphylococcus aureus [1]) of 0.125 µg/mL (≈ 0.26 µM), an MIC (Staphylococcus aureus [2]) of 0.125 µg/mL (≈ 0.26 µM) and an MIC (Staphylococcus aureus [3]) of 1 µg/mL (≈ 2.08 µM). For the same compound, the MIC (Streptococcus pneumoniae) was 1 µg/mL (≈ 2.08 µM) and the MIC (Enterococcus faecalis) was over 2 µg/mL.
`CC(=O)NC[C@H]1CN(c2ccc(N3CCOCC3)c(F)c2)C(=O)O1` [LINEZOLID] gave an MIC (Staphylococcus aureus [1]) of 0.5 µg/mL (≈ 1.48 µM), an MIC (Staphylococcus aureus [2]) of 0.5 µg/mL (≈ 1.48 µM) and an MIC (Staphylococcus aureus [3]) of 1 µg/mL (≈ 2.96 µM). For the same compound, the ED50 (Staphylococcus aureus [4]) was 8.45 mg/kg and the ED50 (Staphylococcus aureus [5]) was 8.45 mg/kg.
`O=C1O[C@@H](Cn2ccnn2)CN1c1ccc(N2CCN(Cc3ccc([N+](=O)[O-])cc3)CC2)c(F)c1` gave an MIC (Staphylococcus aureus [1]) of 0.5 µg/mL (≈ 1.04 µM), an MIC (Staphylococcus aureus [2]) of 0.5 µg/mL (≈ 1.04 µM) and an MIC (Staphylococcus aureus [3]) of over 8 µg/mL. The MIC (Streptococcus pneumoniae) was 4 µg/mL (≈ 8.31 µM) and the MIC (Enterococcus faecalis) was 8 µg/mL (≈ 16.6 µM).
In the case of `O=C1O[C@@H](Cn2ccnn2)CN1c1ccc(N2CCN(Cc3cccs3)CC2)c(F)c1`, the MIC (Staphylococcus aureus [1]) is reported as 0.06 µg/mL (≈ 0.136 µM), the MIC (Staphylococcus aureus [2]) is reported as 0.06 µg/mL (≈ 0.136 µM) and the MIC (Staphylococcus aureus [3]) is reported as 0.06 µg/mL (≈ 0.136 µM). For the same compound, the MIC (Streptococcus pneumoniae) was 0.06 µg/mL (≈ 0.136 µM) and the MIC (Enterococcus faecalis) was 2 µg/mL (≈ 4.52 µM).
Work on `Nc1cccc(CN2CCN(c3ccc(N4C[C@H](Cn5ccnn5)OC4=O)cc3F)CC2)c1` yielded an MIC (Staphylococcus aureus [1]) of 0.25 µg/mL (≈ 0.554 µM), an MIC (Staphylococcus aureus [2]) of 0.25 µg/mL (≈ 0.554 µM) and an MIC (Staphylococcus aureus [3]) of 0.5 µg/mL (≈ 1.11 µM). For the same compound, the MIC (Streptococcus pneumoniae) was 0.5 µg/mL (≈ 1.11 µM) and the MIC (Enterococcus faecalis) was 0.5 µg/mL (≈ 1.11 µM).
`O=C1O[C@@H](Cn2ccnn2)CN1c1ccc(N2CCN(Cc3ccc(Cl)o3)CC2)c(F)c1` gave an MIC (Staphylococcus aureus [1]) of 0.125 µg/mL (≈ 0.271 µM), an MIC (Staphylococcus aureus [2]) of 0.125 µg/mL (≈ 0.271 µM) and an MIC (Staphylococcus aureus [3]) of 1 µg/mL (≈ 2.17 µM). It also gave an MIC (Streptococcus pneumoniae) of 1 µg/mL (≈ 2.17 µM) and an MIC (Enterococcus faecalis) of 2 µg/mL (≈ 4.34 µM).
`O=C1O[C@@H](Cn2ccnn2)CN1c1ccc(N2CCN(Cc3ccoc3)CC2)c(F)c1` showed an MIC (Staphylococcus aureus [1]) of 0.008 µg/mL (≈ 0.0188 µM), an MIC (Staphylococcus aureus [2]) of 0.008 µg/mL (≈ 0.0188 µM) and an MIC (Staphylococcus aureus [3]) of 0.03 µg/mL (≈ 0.0703 µM). The MIC (Streptococcus pneumoniae) was 0.03 µg/mL (≈ 0.0703 µM), the MIC (Enterococcus faecalis) was 0.5 µg/mL (≈ 1.17 µM) and the ED50 (Staphylococcus aureus [4]) was 7.47 mg/kg. It also gave an ED50 (Staphylococcus aureus [5]) of 6.99 mg/kg, a Cmax [6] of 3040 ng/mL and a Cmax [7] of 10700 ng/mL. The Tmax [8] was 52.8 min, the Tmax [9] was 1.9 h and the half-life [10] was 166 min. It also gave a half-life [11] of 516 min, an AUC(0-inf) [12] of 16400 ng·h/mL and an AUC(0-inf) [13] of 85800 ng·h/mL. For the same compound, the AUC(0-inf) [14] was 26200 ng·h/mL, the CL/F [15] was 10.5 mL/min/kg and the CL/F [16] was 8.86 mL/min/kg. For the same compound, the clearance [17] was 6.98 mL/min/kg, the bioavailability [18] was 62.7% and the half-life [19] was 177 min.
For `CN[C@H](CC(C)C)C(=O)N[C@H]1C(=O)N[C@@H](CC(N)=O)C(=O)N[C@H]2C(=O)N[C@H]3C(=O)N[C@H](C(=O)N[C@H](C(=O)O)c4cc(O)cc(O)c4-c4cc3ccc4O)[C@H](O)c3ccc(c(Cl)c3)Oc3cc2cc(c3O[C@@H]2O[C@H](CO)[C@@H](O)[C@H](O)[C@H]2O[C@H]2C[C@](C)(N)[C@H](O)[C@H](C)O2)Oc2ccc(cc2Cl)[C@H]1O` [VANCOMYCIN], the MIC (Staphylococcus aureus [1]) was 0.125 µg/mL (≈ 0.0863 µM), the MIC (Staphylococcus aureus [2]) was 0.125 µg/mL (≈ 0.0863 µM) and the MIC (Streptococcus pneumoniae) was 1 µg/mL (≈ 0.69 µM). It also gave an MIC (Enterococcus faecalis) of 1 µg/mL (≈ 0.69 µM), an ED50 (Staphylococcus aureus [5]) of 6.54 mg/kg and an ED50 (Staphylococcus aureus [20]) of 6 mg/kg.
For `Nc1ccccc1CN1CCN(c2ccc(N3C[C@H](Cn4ccnn4)OC3=O)cc2F)CC1`, the MIC (Staphylococcus aureus [1]) was 0.125 µg/mL (≈ 0.277 µM), the MIC (Staphylococcus aureus [2]) was 0.125 µg/mL (≈ 0.277 µM) and the MIC (Staphylococcus aureus [3]) was 0.5 µg/mL (≈ 1.11 µM). For the same compound, the MIC (Streptococcus pneumoniae) was 0.5 µg/mL (≈ 1.11 µM) and the MIC (Enterococcus faecalis) was 1 µg/mL (≈ 2.21 µM).
`Nc1ccc(CN2CCN(c3ccc(N4C[C@H](Cn5ccnn5)OC4=O)cc3F)CC2)cc1` gave an MIC (Staphylococcus aureus [1]) of 0.125 µg/mL (≈ 0.277 µM), an MIC (Staphylococcus aureus [2]) of 0.06 µg/mL (≈ 0.133 µM) and an MIC (Staphylococcus aureus [3]) of 0.5 µg/mL (≈ 1.11 µM). It also gave an MIC (Streptococcus pneumoniae) of 0.5 µg/mL (≈ 1.11 µM), an MIC (Enterococcus faecalis) of 0.25 µg/mL (≈ 0.554 µM) and an ED50 (Staphylococcus aureus [4]) of 14.5 mg/kg. It also gave an ED50 (Staphylococcus aureus [5]) of 6.73 mg/kg, a Cmax [6] of 1200 ng/mL and a Cmax [7] of 2320 ng/mL. For the same compound, the Tmax [8] was 45 min, the Tmax [9] was 1 h and the half-life [10] was 204 min. For the same compound, the half-life [11] was 280 min, the AUC(0-inf) [12] was 3100 ng·h/mL and the AUC(0-inf) [13] was 18100 ng·h/mL. The AUC(0-inf) [14] was 7080 ng·h/mL, the CL/F [15] was 54.4 mL/min/kg and the CL/F [16] was 49 mL/min/kg. For the same compound, the clearance [17] was 23.9 mL/min/kg, the bioavailability [18] was 43.8% and the half-life [19] was 211 min.
With `Cc1ccc(CN2CCN(c3ccc(N4C[C@H](Cn5ccnn5)OC4=O)cc3F)CC2)s1` the MIC (Staphylococcus aureus [1]) was 0.125 µg/mL (≈ 0.274 µM), the MIC (Staphylococcus aureus [2]) was 0.06 µg/mL (≈ 0.131 µM) and the MIC (Staphylococcus aureus [3]) was 4 µg/mL (≈ 8.76 µM). It also gave an MIC (Streptococcus pneumoniae) of 2 µg/mL (≈ 4.38 µM) and an MIC (Enterococcus faecalis) of 4 µg/mL (≈ 8.76 µM).
Work on `Cc1ccc(CN2CCN(c3ccc(N4C[C@H](Cn5ccnn5)OC4=O)cc3F)CC2)o1` yielded an MIC (Staphylococcus aureus [1]) of 0.125 µg/mL (≈ 0.284 µM), an MIC (Staphylococcus aureus [2]) of 0.125 µg/mL (≈ 0.284 µM) and an MIC (Staphylococcus aureus [3]) of 1 µg/mL (≈ 2.27 µM). For the same compound, the MIC (Streptococcus pneumoniae) was 2 µg/mL (≈ 4.54 µM) and the MIC (Enterococcus faecalis) was 2 µg/mL (≈ 4.54 µM).
